Test results taken from ChEMBL document CHEMBL4706740, “Structure-Activity Study of Nitazoxanide Derivatives as Novel STAT3 Pathway Inhibitors” (ACS Med Chem Lett, 2021).

Tests used:
[1] = molecular target: Signal transducer and activator of transcription 3 (Homo sapiens) (UniProt P40763); experiment: Inhibition of STAT3 transcriptional activity in human HeLa cells assessed as downregulation of cyclin D1 expression upto 80 uM after 24 hrs by western blot analysis; assay type: cell-based; conditions: dose microM <=80, time […]
In short: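 HeLa cells treated 24 h with a concentration series. Total cell lysates probed by Western blot with specific antibodies for the STAT3 target gene products cyclin D1, c-Myc and survivin.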

HeLa = experiment: Induction of apoptosis in human HeLa cells assessed as necrotic cells at 20 uM incubated for 24 hrs by Annexin V-FITC/PI staining based flow cytometry (reference value: 0.02%); assay type: functional
[2] = molecular target: Signal transducer and activator of transcription 3 (Homo sapiens) (UniProt P40763); experiment: Inhibition of IL-6 induced STAT3 transcriptional activity in human HEK-Blue IL-6 cells assessed as secreted embryonic alkaline phosphatase reporter gene expression at 10 uM by microplate reader; assay type: cell-based
In short: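 Single-concentration screen in HEK-Blue IL-6 cells: % inhibition of the SEAP reporter read-out of STAT3 pathway activity, with viability checked by MTT in parallel. Values are averages of three independent experiments.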

[3] = Antiproliferative activity against human U87MG cells assessed as cell growth inhibition measured after 48 hrs by MTT assay; assay type: functional, cell-based
PC-3 = experiment: Antiproliferative activity against human PC3 cells assessed as cell growth inhibition measured after 48 hrs by MTT assay; assay type: functional, cell-based; conditions: PC-3, 48 h
[4] = Half life in Sprague-Dawley rat at 5 mg/kg, iv; assay type: ADME, organism-based; conditions: in vivo
In short: (§1)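 Rats, n = 3 per group, received a single dose either intragastrically (25 mg/kg) or intravenously (5 mg/kg). Plasma concentration–time curves were used to derive t1/2α, t1/2β, Vd/F, CL/F, AUC0–∞, Tmax and Cmax. Absolute oral bioavailability was calculated from the ig and iv data.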

[5] = Absolute bioavailability in Sprague-Dawley rat at 25 mg/kg, IG; assay type: ADME, organism-based; conditions: in vivo, po; in short: as §1
[6] = Selectivity index, ratio of inhibition of IL-6 induced STAT3 transcriptional activity to inhibition against HEK-Blue IL-6 cells assessed as reduction in cell viability at 10 uM

Signal transducer and activator of transcription 3 (Homo sapiens), sequence (P40763 whole entry): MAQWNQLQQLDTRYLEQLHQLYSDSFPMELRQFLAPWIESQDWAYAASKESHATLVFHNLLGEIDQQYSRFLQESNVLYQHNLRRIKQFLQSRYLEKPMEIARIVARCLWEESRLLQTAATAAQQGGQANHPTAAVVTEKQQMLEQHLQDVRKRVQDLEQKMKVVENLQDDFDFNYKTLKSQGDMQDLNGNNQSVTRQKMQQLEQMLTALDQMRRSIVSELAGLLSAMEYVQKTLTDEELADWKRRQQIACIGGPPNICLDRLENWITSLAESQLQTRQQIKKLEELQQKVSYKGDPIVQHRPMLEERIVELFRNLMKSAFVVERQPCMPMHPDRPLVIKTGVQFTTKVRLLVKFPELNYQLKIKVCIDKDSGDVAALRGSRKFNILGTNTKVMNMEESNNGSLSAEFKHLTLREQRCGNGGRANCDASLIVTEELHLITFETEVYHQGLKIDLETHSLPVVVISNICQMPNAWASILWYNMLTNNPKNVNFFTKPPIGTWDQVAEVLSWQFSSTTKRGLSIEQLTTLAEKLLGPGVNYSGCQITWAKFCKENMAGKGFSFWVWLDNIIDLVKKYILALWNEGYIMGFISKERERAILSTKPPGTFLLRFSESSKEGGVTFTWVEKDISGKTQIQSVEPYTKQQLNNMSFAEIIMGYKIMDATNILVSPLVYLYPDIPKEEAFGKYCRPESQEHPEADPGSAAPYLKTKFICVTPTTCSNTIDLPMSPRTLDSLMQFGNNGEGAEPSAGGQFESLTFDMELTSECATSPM

## CC(=O)Oc1ccccc1C(=O)Nc1ncc([N+](=O)[O-])s1 [NITAZOXANIDE]
[1]
  inhibition: Dose-dependent effect
HeLa
  Activity: 0.04%
[2]
  inhibition: 54.6%
[3]
  IC50: 30 µM
PC-3
  IC50: 44.7 µM
[4]
  half-life: 3 min
[5]
  bioavailability: 5.7%
[6]
  Selectivity Index: 2.8
